# In ChEMBL document CHEMBL1139755, “Synthesis and in vitro antibacterial activity of novel methylamino piperidinyl oxazolidinones” (2007):
# Experiments:
# Staphylococcus aureus [1] = assay: Antibacterial activity against Staphylococcus aureus ATCC 29213 by broth microdilution method; assay type: functional
# Method in brief: (§1)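 Endpoint is the minimum inhibitory concentration, determined by broth microdilution against a panel of susceptible Gram-positive strains. Values are reported as a range spanning two concentrations (for example 8–16). Values above the top concentration tested are given as >16.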
# Staphylococcus aureus [2] = assay: Antibacterial activity against Staphylococcus aureus ATCC 33592 by broth microdilution method; assay type: functional; method in brief: as §1
# Staphylococcus aureus [3] = assay: Antibacterial activity against Staphylococcus aureus ATCC 33591 by broth microdilution method; assay type: functional; method in brief: as §1
# [4] = system: Staphylococcus epidermidis; assay: Antibacterial activity against Staphylococcus epidermidis ATCC 155 by broth microdilution method; assay type: functional; method in brief: as §1
# Enterococcus faecalis [5] = assay: Antibacterial activity against multidrug resistant Enterococcus faecalis ATCC 700802 by broth microdilution method; assay type: functional
# Enterococcus faecalis [6] = assay: Antibacterial activity against Enterococcus faecalis ATCC 29212 by broth microdilution method; assay type: functional; method in brief: as §1
# Enterococcus faecalis [7] = assay: Antibacterial activity against Enterococcus faecalis ATCC 14506 by broth microdilution method; assay type: functional; method in brief: as §1
# Bacillus subtilis = assay: Antibacterial activity against Bacillus subtilis ATCC 6633 by broth microdilution method; assay type: functional; method in brief: as §1
# Enterococcus faecium = assay: Antibacterial activity against vancomycin-resistant Enterococcus faecium ATCC 700221 by broth microdilution method; assay type: functional
# Staphylococcus aureus [8] = assay: Antibacterial activity against linezolid-resistant Staphylococcus aureus NRS 119 by broth microdilution method; assay type: functional
# Method in brief: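 Linezolid-resistant S. aureus strain obtained from NARSA; minimum inhibitory concentration found by broth microdilution and reported as a concentration range.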
# Streptococcus pneumoniae = assay: Antibacterial activity against multidrug-resistant Streptococcus pneumoniae ATCC 700904 by broth microdilution method; assay type: functional
# Streptococcus pyogenes = assay: Antibacterial activity against Streptococcus pyogenes ATCC 14289 by broth microdilution method
# [9] = system: Staphylococcus epidermidis; assay: Antibacterial activity against Staphylococcus epidermidis ATCC 12228 by broth microdilution method; assay type: functional; method in brief: as §1
# Staphylococcus aureus [10] = assay: Antibacterial activity against methicillin-resistant Staphylococcus aureus ATCC 700699 by broth microdilution method; assay type: functional
# Staphylococcus aureus [11] = assay: Antibacterial activity against Staphylococcus aureus ATCC 25923 by broth microdilution method; assay type: functional; method in brief: as §1
SMILES,MIC (Staphylococcus aureus [1]) [µg/mL],MIC (Staphylococcus aureus [2]) [µg/mL],MIC (Staphylococcus aureus [3]) [µg/mL],MIC [4] [µg/mL],MIC (Enterococcus faecalis [5]) [µg/mL],MIC (Enterococcus faecalis [6]) [µg/mL],MIC (Enterococcus faecalis [7]) [µg/mL],MIC (Bacillus subtilis) [µg/mL],MIC (Enterococcus faecium) [µg/mL],MIC (Staphylococcus aureus [8]) [µg/mL],MIC (Streptococcus pneumoniae) [µg/mL],MIC (Streptococcus pyogenes) [µg/mL],MIC [9] [µg/mL],MIC (Staphylococcus aureus [10]) [µg/mL],MIC (Staphylococcus aureus [11]) [µg/mL]
CC(=O)NC[C@H]1CN(c2ccc(N(C)C3CCN(C(=O)/C=C/c4ccc5c(c4)OCO5)CC3)c(F)c2)C(=O)O1,> 16,> 16,8,> 16,> 16,8,> 16,2,> 16,> 16,> 16,> 16,8,> 16,> 16
CC(=O)NC[C@H]1CN(c2ccc(N(C)C3CCNCC3)c(F)c2)C(=O)O1,> 16,> 16,> 16,> 16,> 16,> 16,> 16,> 16,> 16,> 16,> 16,> 16,> 16,> 16,> 16
CC(=O)NC[C@H]1CN(c2ccc(N(C)C3CCN(C(=O)/C=C/c4ccco4)CC3)c(F)c2)C(=O)O1,> 16,> 16,> 16,> 16,> 16,> 16,> 16,2,8,> 16,> 16,> 16,> 16,8,> 16
CC(=O)NC[C@H]1CN(c2ccc(N(C)C3CCN(C(=O)/C=C/c4ccccc4)CC3)c(F)c2)C(=O)O1,8,4,8,4,8,> 16,> 16,2,4,> 16,8,8,8,8,8
CC(=O)NC[C@H]1CN(c2ccc(N(C)C3CCN(C(=O)/C=C/c4ccc(O)cc4)CC3)c(F)c2)C(=O)O1,> 16,> 16,8,8,8,4,> 16,2,8,> 16,8,8,8,4,8
CC(=O)NC[C@H]1CN(c2ccc(N(C)C3CCN(C(=O)/C=C/c4ccc([N+](=O)[O-])o4)CC3)c(F)c2)C(=O)O1,2,1,1,0.25,8,2,4,0.5,1,2,0.25,2,1,1,2
